Reference: ChEMBL document CHEMBL1811864 (Bioorg Med Chem, 2011)

Experiments:
[1] = test system: Escherichia coli DH5[alpha]; test: Antagonist activity at Escherichia coli DH5alpha (pJN105L + pSC11) LasR assessed as inhibition of OdDHL-induced quorum sensing activation at 10 uM after 8 hrs by beta-galactosidase reporter gene assay relative to untreated control; assay type: functional
[2] = molecular target: T1, Transcriptional activator protein LuxR (Aliivibrio fischeri) (UniProt P12746); test: Antagonist activity at Vibrio fischeri ESI 114 (delta-LuxI) LuxR assessed as inhibition of […]-induced quorum sensing activation at 10 uM after 8 hrs by […] relative to untreated control; assay type: functional
T1 sequence (whole entry): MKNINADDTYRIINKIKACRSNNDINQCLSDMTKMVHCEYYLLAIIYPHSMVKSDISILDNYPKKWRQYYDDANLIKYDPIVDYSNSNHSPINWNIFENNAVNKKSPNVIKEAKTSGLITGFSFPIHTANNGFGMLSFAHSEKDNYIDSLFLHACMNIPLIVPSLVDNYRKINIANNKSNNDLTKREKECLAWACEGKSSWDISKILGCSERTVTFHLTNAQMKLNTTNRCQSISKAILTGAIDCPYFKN

[3] = molecular target: T1, Transcriptional activator protein LuxR (Aliivibrio fischeri); test: Agonist activity at Vibrio fischeri ESI 114 (delta-LuxI) LuxR at 10 uM after 8 hrs by […] relative to […]; assay type: functional
How it was run: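 V. fischeri ESI 114 lacking LuxI synthase but keeping its native lux operon; LuxR activity read as luminescence. Compounds were screened at 10 µM alone, without native AHL. Signal was normalized to the native-ligand positive control.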

[4] = molecular target: T2, Transcriptional activator protein TraR (Agrobacterium tumefaciens) (UniProt P33905); test: Antagonist activity at Agrobacterium tumefaciens WCF (pCF372) TraR assessed as inhibition of […]-induced quorum sensing activation at 10 uM after 8 hrs by beta-galactosidase reporter gene assay relative to untreated control; assay type: functional
T2 sequence (whole entry): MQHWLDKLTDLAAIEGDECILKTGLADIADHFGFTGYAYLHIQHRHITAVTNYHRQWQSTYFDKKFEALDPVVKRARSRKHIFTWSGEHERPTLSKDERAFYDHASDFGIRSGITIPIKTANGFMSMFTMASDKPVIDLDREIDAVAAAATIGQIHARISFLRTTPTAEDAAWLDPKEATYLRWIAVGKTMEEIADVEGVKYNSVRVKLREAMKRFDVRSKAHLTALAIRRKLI

[5] = molecular target: T2, Transcriptional activator protein TraR (Agrobacterium tumefaciens); test: Agonist activity at Agrobacterium tumefaciens WCF (pCF372) TraR at 10 uM after 8 hrs by beta-galactosidase reporter gene assay relative to […]; assay type: functional
Pseudomonas aeruginosa = test: Growth inhibition of Pseudomonas aeruginosa PAO1 MW1 (pUM15) at 10 uM after 4 to 16 hrs; assay type: organism-based; settings: in vivo
How it was run: (§1)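 Bacterial growth was monitored over the reporter gene assay time course (4–16 h) with compounds at 10 µM.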

Escherichia coli = test: Growth inhibition of Escherichia coli DH5alpha (pJN105L + pSC11) at 10 uM after 4 to 16 hrs; assay type: organism-based, DH5[alpha]; settings: in vivo; how it was run: as §1
Aliivibrio fischeri = test: Growth inhibition of Vibrio fischeri ESI 114 (delta-LuxI) at 10 uM after 4 to 16 hrs; assay type: organism-based; settings: in vivo; how it was run: as §1
[6] = test system: Agrobacterium tumefaciens; test: Growth inhibition of Agrobacterium tumefaciens WCF (pCF372) at 10 uM after 4 to 16 hrs; assay type: organism-based; settings: in vivo; how it was run: as §1
[7] = molecular target: T3, Transcriptional activator protein LasR (Pseudomonas aeruginosa (strain ATCC 15692 / PAO1 / 1C / PRS 101 / LMG12228)) (UniProt P25084); test: Agonist activity at Pseudomonas aeruginosa PAO1 MW1 (pUM15) LasR at 10 uM after 8 hrs by YFP fluorescence reporter gene assay relative to OdDHL
T3 sequence (whole entry): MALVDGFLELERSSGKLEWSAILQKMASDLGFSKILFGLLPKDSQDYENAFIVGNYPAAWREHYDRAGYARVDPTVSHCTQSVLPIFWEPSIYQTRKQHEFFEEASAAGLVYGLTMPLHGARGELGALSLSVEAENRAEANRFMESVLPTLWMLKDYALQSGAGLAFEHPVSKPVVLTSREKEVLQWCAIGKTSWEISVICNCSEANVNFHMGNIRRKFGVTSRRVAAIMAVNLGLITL

[8] = test system: Escherichia coli DH5[alpha]; test: Agonist activity at Escherichia coli DH5alpha (pJN105L + pSC11) LasR at 10 uM after 8 hrs by beta-galactosidase reporter gene assay relative to OdDHL; assay type: functional
[9] = Antagonist activity at Escherichia coli DH5alpha (pJN105L + pSC11) LasR assessed as inhibition of OdDHL-induced quorum sensing activation after 8 hrs by beta-galactosidase reporter gene assay; assay type: functional, Escherichia coli DH5[alpha]
[10] = molecular target: T3, Transcriptional activator protein LasR (Pseudomonas aeruginosa (strain ATCC 15692 / PAO1 / 1C / PRS 101 / LMG12228)); test: Antagonist activity at Pseudomonas aeruginosa PAO1 MW1 (pUM15) LasR assessed as inhibition of OdDHL-induced quorum sensing activation at 10 uM after 8 hrs by […] relative to untreated control; assay type: functional
How it was run: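 P. aeruginosa PAO1 MW1 (pUM15) lacks functional LasI and carries a LasR-responsive promoter driving YFP, so fluorescence is the read-out. Compounds were tested at 10 µM. […] Background from wells with no compound or AHL was subtracted. Assays were done in triplicate.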

[11] = molecular target: T4, Transcriptional activator protein LuxR (Aliivibrio fischeri, UniProt P12746); test: Antagonist activity at Vibrio fischeri ESI 114 (delta-LuxI) LuxR assessed as inhibition of OHHL-induced quorum sensing activation after 8 hrs by […]
T4 sequence (P12746 whole entry): T1 sequence (whole entry)

[12] = Agonist activity at Escherichia coli DH5alpha (pJN105L + pSC11) LasR after 8 hrs by beta-galactosidase reporter gene assay relative to OdDHL; assay type: functional, Escherichia coli DH5[alpha]
[13] = molecular target: T5, Transcriptional activator protein LasR (Pseudomonas aeruginosa (strain ATCC 15692 / PAO1 / 1C / PRS 101 / LMG12228), UniProt P25084); test: Agonist activity at Pseudomonas aeruginosa PAO1 MW1 (pUM15) LasR after 8 hrs by YFP fluorescence reporter gene assay relative to OdDHL
T5 sequence (P25084 whole entry): T3 sequence (whole entry)

| Compound | inhibition [1] [%] | inhibition [2] [%] | Activity [3] [%] | inhibition [4] [%] | Activity [5] [%] | Activity (Pseudomonas aeruginosa) | Activity (Escherichia coli) | Activity (Aliivibrio fischeri) | Activity [6] | Activity [7] [%] | Activity [8] [%] | IC50 [9] [nM] | inhibition [10] [%] | IC50 [11] [nM] | EC50 [12] [nM] | EC50 [13] [nM] |
| --- | --- | --- | --- | --- | --- | --- | --- | --- | --- | --- | --- | --- | --- | --- | --- | --- |
| O=C(Cc1ccc(-c2ccccc2)cc1)NC1CCSC1=O (racemic) | 45 | 85 | 0 | 26 | 11 | Non-toxic | Non-toxic | Non-toxic | Non-toxic | 1 | – | – | – | – | – | – |
| COc1ccc(CC(=O)N[C@H]2CCSC2=O)cc1 | 51 | 70 | 1 | – | 0 | Non-toxic | Non-toxic | Non-toxic | Non-toxic | 7 | 1 | 7200 | – | – | – | – |
| CCCC(=O)N[C@H]1CCSC1=O | 17 | 42 | 0 | – | 0 | Non-toxic | Non-toxic | Non-toxic | Non-toxic | 22 | 4 | – | – | – | – | – |
| O=C(Cc1ccccc1)NC1CCSC1=O (racemic) | 61 | 30 | 0 | 13 | 0 | Non-toxic | Non-toxic | Non-toxic | Non-toxic | 17 | 3 | – | – | – | – | – |
| CCCCCCCC(=O)N[C@H]1CCSC1=O | 64 | 80 | 0 | 99 | 0 | Non-toxic | Non-toxic | Non-toxic | Non-toxic | 0 | 85 | 140 | -7 | 130 | – | – |
| O=C(Cc1ccc(-c2ccccc2)cc1)N[C@H]1CCSC1=O | 56 | 98 | 0 | 9 | 0 | Non-toxic | Non-toxic | Non-toxic | Non-toxic | 3 | 9 | 2900 | – | 350 | – | – |
| O=C(CCc1cc2ccccc2[nH]1)NC1CCSC1=O (racemic) | 54 | 75 | 0 | – | 6 | Non-toxic | Non-toxic | Non-toxic | Non-toxic | 3 | 72 | – | – | – | – | – |
| CCCCCCCCCC(=O)CC(=O)NC1CCSC1=O (racemic) | – | 91 | 0 | 51 | 1 | Non-toxic | Non-toxic | Non-toxic | Non-toxic | 127 | 102 | – | – | – | – | – |
| COc1ccc(CC(=O)NC2CCSC2=O)cc1 (racemic) | 48 | 59 | 0 | – | – | Non-toxic | Non-toxic | Non-toxic | Non-toxic | 4 | 0 | – | – | – | – | – |
| O=C(Cc1ccc(Br)cc1)N[C@H]1CCSC1=O | 80 | 97 | 0 | – | 0 | Non-toxic | Non-toxic | Non-toxic | Non-toxic | 8 | 2 | 400 | – | 770 | – | – |
| O=C(Cc1ccc(Br)cc1)NC1CCSC1=O (racemic) | 68 | 91 | 0 | 25 | 1 | Non-toxic | Non-toxic | Non-toxic | Non-toxic | 5 | 8 | – | – | – | – | – |
| O=C(Cc1ccccc1)N[C@H]1CCSC1=O | 65 | 34 | 0 | – | 3 | Non-toxic | Non-toxic | Non-toxic | Non-toxic | 2 | 2 | 2500 | – | – | – | – |
| O=C(CCc1cc2ccccc2[nH]1)N[C@H]1CCSC1=O | 16 | 68 | 0 | – | 0 | Non-toxic | Non-toxic | Non-toxic | Non-toxic | 10 | 4 | – | -7 | – | 1800 | – |
| CCCCCCCCCCCC(=O)N[C@H]1CCSC1=O | – | 57 | 0 | 6 | 0 | Non-toxic | Non-toxic | Non-toxic | Non-toxic | 42 | 94 | – | – | – | 1900 | 21000 |
| CCCCCC(=O)N[C@H]1CCSC1=O | 59 | 93 | 0 | – | 0 | Non-toxic | Non-toxic | Non-toxic | Non-toxic | 20 | 1 | 1100 | – | 840 | – | – |
| O=C(Cc1cccc([N+](=O)[O-])c1)NC1CCSC1=O (racemic) | -3 | 30 | 26 | 30 | 0 | Non-toxic | Non-toxic | Non-toxic | Non-toxic | 3 | 81 | – | – | – | – | – |
